An excerpt weighted towards active compounds, which were near 2.6% of everything screened.
SENP8 block-1: blocks human SENP8 cleavage of Nedd8 substrate | Q96LD8 | recombinant SENP8, Nedd8 substrate fluorescence | inhibition, % at 20 µM | actives 0.64% (n = 360,000); in the data active = inhibition mostly above about 40%, no sharp cut-off; inactive = mostly below about 27%
SENP1 FRET inh: blocks the human SENP1 SUMO protease catalytic domain. recombinant SENP1 catalytic domain, CyPet-SUMO1-YPet FRET cleavage. inhibition, % at 10 µM. actives 0.21% (n = 360,000);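 active = inhibition at least 30% at 10 µM, raw YFP signal under a set limit, fluorescence ratio 0.5 to 1.5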
Target sequence (Q9P0U3 419-644 limits assumed): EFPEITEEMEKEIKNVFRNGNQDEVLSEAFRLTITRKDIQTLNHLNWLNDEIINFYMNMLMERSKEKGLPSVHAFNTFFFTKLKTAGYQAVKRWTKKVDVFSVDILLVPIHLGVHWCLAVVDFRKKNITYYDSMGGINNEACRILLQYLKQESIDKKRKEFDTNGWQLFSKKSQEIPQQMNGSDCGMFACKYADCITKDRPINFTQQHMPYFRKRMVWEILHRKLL
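Test system: human SENP1 catalytic domain; medium: Tris pH 8 buffer plus EDTA, NaCl, BME, BSA, NP40, catalase; incubation: 50 min reaction at room temperature; technique: FRET, CFP and YFP emission; controls: no-enzyme low control and enzyme-plus-DMSO high control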
Platelet DG rel: platelet dense granule release activity | AID 1663 | actives 0.22% (n = 300,000) | inhibition, %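 (compounds screened at 7.5 µM in platelet-rich plasma)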 | human platelet-rich plasma, SFLLRN dense granule ATP release, luminescence;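 active = mean replicate score, as percent of positive control, at or above 50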
SENP6 inh: SENP6 protease inhibition; Recombinant SENP6 catalytic domain, aminoluciferin luminescence; actives 1.8% (n = 330,000); Q9GZR1; inhibition, % at 10 µM;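 active = inhibition above about 50% at the single tested dose, limit read from the data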
Target sequence (Q9GZR1 628-1112 limits assumed): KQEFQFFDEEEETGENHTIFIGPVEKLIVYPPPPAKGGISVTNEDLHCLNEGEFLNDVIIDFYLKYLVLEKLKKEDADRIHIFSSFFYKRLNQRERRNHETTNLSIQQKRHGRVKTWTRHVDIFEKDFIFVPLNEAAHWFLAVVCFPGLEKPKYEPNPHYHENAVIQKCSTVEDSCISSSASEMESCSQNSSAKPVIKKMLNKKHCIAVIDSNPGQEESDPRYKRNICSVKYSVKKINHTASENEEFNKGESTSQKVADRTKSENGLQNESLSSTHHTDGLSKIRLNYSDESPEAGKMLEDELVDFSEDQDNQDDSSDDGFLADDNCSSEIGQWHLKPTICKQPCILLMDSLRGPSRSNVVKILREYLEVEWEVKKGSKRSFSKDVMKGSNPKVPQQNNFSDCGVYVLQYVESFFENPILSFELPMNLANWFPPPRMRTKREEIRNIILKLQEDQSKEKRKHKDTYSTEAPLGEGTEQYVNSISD
SENP7 inh: inhibitors of human SENP7 protease. actives 1.5% (n = 330,000). Q9BQF6. inhibition, % at 5 µM. recombinant SENP7, Z-RLRGG-aminoluciferin luminescence, 40 min. AID 434973;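 active = inhibition above about 50% at the single test dose, limit read from the data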
SENP8 block-2: inhibitors of human SENP8 protease; Q96LD8; purified SENP8, Z-RLRGG-aminoluciferin cleavage, luminescence; inhibition, % at 10 µM; actives 1.2% (n = 330,000); AID 2540; in the data active = inhibition above about 50%
SENP8 conf: confirmation of human SENP8 protease inhibitors | actives 40% (n = 6,200) | shares compounds with SENP7 inh | Recombinant SENP8, Z-RLRGG-aminoluciferin luminescence, 60 min | inhibition, % at 12.5 µM;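 active = mean inhibition across replicates above about 50%, limit read from the data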
SENP6 confirm: confirmation of human SENP6 protease inhibitors. AID 488915. recombinant SENP6, Z-RLRGG-aminoluciferin luminescence. inhibition, % at 12.5 µM. actives 58% (n = 6,200). shares compounds with SENP7 inh
SENP7 confirm: human SENP7 inhibition, confirmed; shares compounds with SENP7 inh; AID 488917; recombinant SENP7, Z-RLRGG-aminoluciferin luminescence, 40 min; actives 69% (n = 6,200); inhibition, % at 12.5 µM
Casp3 SENP sel: selectivity test for SENP inhibitors: human caspase-3 inhibition; shares compounds with SENP7 inh; purified caspase-3, Z-DEVD-aminoluciferin luminescence, 60 min; inhibition, % at 12.5 µM; actives 60% (n = 6,200); AID 488918;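 active = mean inhibition above about 50%, limit read from the data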
SENP luc ctr: luminescence interference (SENP counter-screen). AID 488919. Pre-incubated SENP8/Z-RLRGG-aminoluciferin, luciferase luminescence interference. actives 39% (n = 6,200). shares compounds with SENP7 inh. inhibition, % at 12.5 µM;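 active = mean inhibition above about 50% when retested at one dose, limit read from the data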
Of the large screens only hits and unclear results are named; the others gave an inactive call (follow-up assays come after a bar, where shown).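 The calls were made as follows, unless noted: active = mean inhibition above about 50% in the one-dose retest (limit read from the data); inactive = the rest.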

CC(=O)c1c(C)oc2ccc(OCc3ccccc3)cc12	SENP6 inh 55 | SENP8 conf inactive | SENP6 confirm inactive | SENP7 confirm 68 | Casp3 SENP sel inactive | SENP luc ctr inactive
Cc1ccc(N=Cc2sc(O)c3ccccc23)cc1	SENP6 inh 67.6, SENP7 inh 76.4, SENP8 block-2 85.8 | SENP8 conf 90.5 | SENP6 confirm 92.2 | SENP7 confirm 99.5 | Casp3 SENP sel 74.2 | SENP luc ctr inactive
CC1C(=O)NN=C1C(=O)N/N=C\c1ccc(O)cc1O (stereo not given)	SENP6 inh 71.0, SENP7 inh 74.7, SENP8 block-2 60.8 | SENP8 conf 68.5 | SENP6 confirm 64.7 | SENP7 confirm 87.0 | Casp3 SENP sel 88.9 | SENP luc ctr inactive
Oc1ccc(C=Nc2cccc3ccccc23)c(O)c1	SENP6 inh 70 | SENP8 conf inactive | SENP6 confirm inactive | SENP7 confirm inactive | Casp3 SENP sel inactive | SENP luc ctr inactive
CCCCN1C(=O)C(=O)N(CC(=O)c2cc(C)n(-c3cc(C)on3)c2C)C1=O	none (no result: Platelet DG rel)
O=S1(=O)CC/C(=N/Nc2ccc(C(F)(F)F)cn2)c2cc(F)ccc21	none
COC(=O)c1cc2c(-c3ccccc3)cc3ccccn3c-2c1C(=O)OC	none
COc1ccc(S(=O)(=O)NCCC(C)C)cc1OC	SENP7 inh 88.4 | SENP8 conf inactive | SENP6 confirm inactive | SENP7 confirm inactive | Casp3 SENP sel inactive | SENP luc ctr inactive
O=C(O)c1cccc(NC(=S)N/N=C/c2cccc(O)c2)c1	none
O=C(Nc1ccccc1O)c1ccc([N+](=O)[O-])cc1	none
COc1cccc(NC(=O)c2cc3ccccc3oc2=O)c1	SENP6 inh 94, SENP7 inh 100, SENP8 block-2 90 | SENP8 conf inactive | SENP6 confirm inactive | SENP7 confirm inactive | Casp3 SENP sel inactive | SENP luc ctr inactive
O=[N+]([O-])c1cccc(C=Nc2cccc3ccccc23)c1O	SENP6 inh 88, SENP8 block-2 85 | SENP8 conf inactive | SENP6 confirm inactive | SENP7 confirm inactive | Casp3 SENP sel inactive | SENP luc ctr inactive
CN(CC(=O)Nc1ccccc1Br)C(=O)C1CCN(C(=O)c2ccc(Cl)cc2)CC1	none
N/C(=N\O)c1cn(Cc2ccccc2Cl)c2ccccc12	none
CCOc1[nH]n(-c2ccccc2)c(=O)c1C=Nc1ccccc1	none
O=C(O)c1ccc(N/N=C/c2ccncc2)cc1	SENP6 inh 90, SENP7 inh 94, SENP8 block-2 85 | SENP8 conf 91 | SENP6 confirm 93 | SENP7 confirm 100 | Casp3 SENP sel 88 | SENP luc ctr 94
Cn1c(SCc2ccccc2Cl)nc2ccccc21	SENP6 inh 85.7, SENP7 inh 66.7, SENP8 block-2 74.6 | SENP8 conf inactive | SENP6 confirm 77.3 | SENP7 confirm 94.9 | Casp3 SENP sel 67.4 | SENP luc ctr 66.2
Cc1ccccc1Nc1nnc(SCC(=O)c2c(N)n(C3CC3)c(=O)[nH]c2=O)s1	none (no result: Platelet DG rel)
CC(O)C(NS(=O)(=O)c1ccc(Cl)cc1)C(=O)OCCOc1ccc(F)cc1 (stereo not given)	none (no result: Platelet DG rel, SENP6 inh, SENP7 inh, SENP8 block-2)
Cc1cc(Cl)ccc1-c1nc(NC(C)C)nc2ccsc12	none (no result: Platelet DG rel, SENP6 inh, SENP7 inh, SENP8 block-2)
COC1=C(Nc2ccc(C)cc2)C(=O)c2ccccc2C1=O	none
Cc1ccc(-c2nc3ccccc3n2C)o1	SENP6 inh 70, SENP7 inh 83, SENP8 block-2 79 | SENP8 conf 91 | SENP6 confirm 91 | SENP7 confirm 98 | Casp3 SENP sel 95 | SENP luc ctr 90
COc1ccc2[nH]c3c(c2c1)CCn1c-3nc2ccccc2c1=O	SENP7 inh 80 (no result: Platelet DG rel) | SENP8 conf inactive | SENP6 confirm inactive | SENP7 confirm inactive | Casp3 SENP sel inactive | SENP luc ctr inactive
CCCC(=O)Nc1cnc(NC(=O)c2cccc(F)c2)cc1C	SENP6 inh 82, SENP7 inh 79, SENP8 block-2 53 | SENP8 conf 78 | SENP6 confirm 75 | SENP7 confirm 94 | Casp3 SENP sel 92 | SENP luc ctr 75
O=C(Nc1ccc(C(=O)N2CCOCC2)cc1)c1cccc(Br)c1	none
CCN1CCc2c(sc(NC(=S)NC(=O)c3ccccc3)c2C#N)C1	SENP6 inh 56 | SENP8 conf inactive | SENP6 confirm inactive | SENP7 confirm inactive | Casp3 SENP sel inactive | SENP luc ctr inactive
CCOc1ccc(S(=O)(=O)N2CCCCC2)cc1NC(=O)Cc1ccsc1	none (no result: Platelet DG rel)
O=C(COC(=O)c1ccc(OC(F)F)cc1)NCCC1=CCCCC1	none (no result: Platelet DG rel)
CC(C)C[C@H]1CN(CCCC[C@H]2CNC(=O)C(=O)N2CC2CCCCC2)C(=O)C(=O)N1Cc1ccccc1	none (no result: Platelet DG rel, SENP6 inh, SENP7 inh, SENP8 block-2)
C[C@H](O)[C@@H]1C(=O)N2CCc3c([nH]c4ccccc34)[C@@H]2C[C@@H]1N(C)Cc1ccc2c(c1)OCO2	none (no result: Platelet DG rel, SENP6 inh, SENP7 inh, SENP8 block-2)
Cn1c(C(=O)N2CCC(C(=O)NCc3ccccc3)CC2)cc2sccc21	none
COC(=O)N/N=C/c1cc(N=Nc2ccccc2)ccc1O	none
COc1ccc(OCc2ccc(/C=N\NC(=O)c3sccc3C)o2)cc1	none (no result: Platelet DG rel)
N/C(=N\OC(=O)c1cccc(Br)c1)c1ccccc1	SENP6 inh 72, SENP7 inh 86, SENP8 block-2 67 | SENP8 conf 67 | SENP6 confirm 73 | SENP7 confirm 97 | Casp3 SENP sel 82 | SENP luc ctr inactive
Cc1ccc(/C=N/Nc2ccccn2)s1	none
Cc1ccc(-c2nc(C)c(C(=O)O)s2)cc1	SENP6 inh 95, SENP7 inh 98, SENP8 block-2 93 | SENP8 conf 99 | SENP6 confirm 100 | SENP7 confirm 103 | Casp3 SENP sel 92 | SENP luc ctr 98
O=C(Nc1nnc(C2CC2)s1)C1COc2ccccc2O1 (stereo not given)	none
O=C(Nc1cccc(O)c1)c1ccc(C(F)(F)F)cc1	SENP6 inh 74, SENP7 inh 72, SENP8 block-2 67 | SENP8 conf 68 | SENP6 confirm 70 | SENP7 confirm 92 | Casp3 SENP sel 72 | SENP luc ctr 64

Compound activity (PubChem)
